Most compounds without a hit are left out; they make up all but 2.9% or so of the library.
S1P3 agonist: agonists of human S1P3 receptor; S1P3 NFAT-BLA reporter cells, agonism, FRET ratio; relative to 1 µM S1P, basal subtracted; 0.1% of 60,000 active; activation, % at 4.5 µM; Q99500;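 active = activation above the screen-wide mean plus 3 SD, cut at about 4.5% in these data, passing the limit was not always enough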
Target sequence (Q99500 whole entry, looked up): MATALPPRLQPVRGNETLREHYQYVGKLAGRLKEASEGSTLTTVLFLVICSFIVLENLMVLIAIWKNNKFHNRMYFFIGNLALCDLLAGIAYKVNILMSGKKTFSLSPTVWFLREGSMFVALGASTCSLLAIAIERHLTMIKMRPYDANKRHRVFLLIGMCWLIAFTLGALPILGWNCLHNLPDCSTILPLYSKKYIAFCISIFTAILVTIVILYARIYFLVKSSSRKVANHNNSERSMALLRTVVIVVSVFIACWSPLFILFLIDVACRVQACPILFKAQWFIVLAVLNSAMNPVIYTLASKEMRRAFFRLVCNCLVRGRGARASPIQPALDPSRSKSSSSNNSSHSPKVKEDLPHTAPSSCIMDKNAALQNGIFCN
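Assay system: stable CHO line with human S1P3, Gα16, NFAT-BLA reporter; Detection: FRET β-lactamase substrate fluorescence, excitation 405 nm, 460/535 nm emission ratio, background-subtracted; Read-out: percent activation versus median 1 µM S1P response, basal-subtracted, per plate; Incubation: cells plated overnight, compound 4 h 37 °C, substrate 2 h RT.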
HTR1E antagonist: antagonists of human 5-HT1E serotonin receptor; inhibition, % at 6 µM; AID 571; 0.99% of 65,000 active; CHO 5-HT1E Ga15 NFAT-bla reporter, FRET, antagonist; P28566;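 active = inhibition above a set limit, the mean inhibition across every tested compound plus 3 SD, cut at about 29% in these data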;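 also: signal is the 460 over 535 nm emission ratio of beta-lactamase substrate; 0% = agonist plus DMSO wells and 100% = wells without agonist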
HTR1E agonist: agonists of human 5-HT1E serotonin receptor. 0.69% of 65,000 active. CHO 5-HT1E Ga15 NFAT-bla reporter, FRET; 0% DMSO wells, 100% control agonist wells. activation, % at 6 µM. P28566;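 active = activation above a set limit, the screen-wide mean activation plus 3 SD, cut at about 8.5% in these data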;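 also: 100% = positive control agonist at 1 µM giving full maximal response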
5HT1a antag: blocks the human serotonin 5-HT1a receptor | AID 612 | inhibition, % at 10 µM | P08908 | 0.68% of 62,000 active | CHO 5-HT1a Ga15 NFAT-bla reporter, antagonist mode;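 active = inhibition above the mean of all tested compounds plus 3 SD, cut at about 43% in these data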;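 also: receptor stimulated by 5-CT agonist at 100 nM near EC80; beta-lactamase reporter measured by ratiometric fluorescence of a cleavable substrate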
S1P1 ag pot: activates or potentiates agonism at human S1P1 receptor. P21453. S1P1 CRE-bla cells, forskolin, beta-lactamase FRET, potentiator mode; S1P1 agonist co-added at EC20, 2 nM; 100% = saturating reference agonist, 0% = basal. activation, % at 9.5 µM. 0.57% of 56,000 active. AID 449;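 active = activation above a cutoff set at the mean activation of all tested compounds plus 3 SD, cut at about 54% in these data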;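 also: forskolin at 4 µM as EC80 and the EC20 agonist is SEW2871; 100% = SEW2871 at its EC100 plus forskolin at EC80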
HTR1A agonist: 5-HT1a (human) receptor agonism; 0.56% of 65,000 active; CHO 5-HT1a Ga15 NFAT-bla reporter, FRET ratio; 0% basal, 100% maximal reference agonist; activation, % at 10 µM;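 active = activation above the screen-wide mean activation plus 3 SD, cut at about 19% in these data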;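 also: 0% = DMSO wells and 100% = 5-CT at EC100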
* = called active by the depositor; . = no result shown.

SMILES	S1P3 agonist	HTR1E antagonist	HTR1E agonist	5HT1a antag	S1P1 ag pot	HTR1A agonist
Fc1ccccc1N1CCN(c2ncnc3[nH]ncc23)CC1	0	5	-1	-8	27	310*
CCOC(=O)c1oc2ccccc2c1NC(=O)c1cc(OC)cc(OC)c1	1	15	112*	20	-83	-4
CCN(CC)CCNC(=O)c1ccc(CS(=O)(=O)c2ccc(Br)cc2)o1	-1	-6	0	-8	6	-1
Cc1ccc(OCc2nc(C#N)c(N3CCN(Cc4ccccc4)CC3)o2)cc1	-2	9	-1	50*	18	-3
COc1nnc(-c2ccc(N3CCCCC3)c(N)c2)c2ccccc12	-1	-6	1	16	.	-2
Cc1csc(C(C#N)C(=O)c2cc3ccccc3o2)n1 (configuration not stated)	.	-5	0	15	.	-2
Cc1ccc(Cl)cc1N1CCN(C(=O)CCC(=O)O)CC1	.	1	14*	6	.	-1
O=C(NCc1ccco1)C(c1cccs1)N(C(=O)Cc1cccs1)c1ccccc1 (configuration not stated)	-2	15	-2	52*	3	-2
CCC1CCCCN1C(=O)CSc1nnc(-c2c[nH]c3ccccc23)o1 (configuration not stated)	-1	-131	1	-14	79*	1
COc1ccccc1NC(=O)CN(c1ccc(C)cc1)S(=O)(=O)c1c(C)n[nH]c1C	0	14	-1	63*	18	-2
Cc1cc(C(=O)CSc2nnc(-c3ccccc3)n2-c2ccccc2)c(C)n1-c1ncn[nH]1	-1	-16	0	-20	90*	-4
O=C(CSc1ccccc1)Nc1ccccc1N1CCOCC1	0	9	-1	-3	-40	-4
CC1(C)CC(=O)c2cc(OCC(=O)NCc3cccnc3)ccc2O1	0	0	0	-5	-18	0
CCCCCCc1cc2cc(C(=O)NC)c(=N)oc2cc1O	-2	2	2	.	5	33*
Fc1ccccc1/C=N/n1cnnc1	-2	-8	0	.	2	2
Cc1cc(=O)oc2cc(OCC(=O)N3c4ccccc4CC3C)ccc12 (configuration not stated)	0	33*	0	24	28	-1
CC(CCc1ccccc1)NCc1ccncc1 (configuration not stated)	-1	-2	0	4	-10	-3
CS(=O)c1nc(-c2ccc(Br)cc2)cc(-c2ccccc2)c1C#N (configuration not stated)	-1	43*	2	81*	-30	-6
CCn1nnc(-c2ccccc2NC(=O)c2ccc(-n3cnnn3)cc2)n1	-1	9	1	4	-14	0
C=CCn1c(SCC(=O)N2CCOCC2)nc2scc(-c3ccco3)c2c1=O	-1	13	-2	1	-27	29*
Cc1ccc(-c2nc(CN(C)C)cc(CN(C)C)c2O)cc1	-1	-1	-2	2	16	-1
Nn1cc(-c2ccccc2)nc1SCC(=O)N1CCN(S(=O)(=O)c2ccc(Cl)cc2)CC1	2	-8	1	-4	-21	-3
COc1ccc(CNc2oc(COc3ccccc3)nc2C#N)cc1	.	15	0	29	.	-1
N#Cc1c(N)nc(SC2CCCCC2=O)c(C#N)c1-c1ccco1 (configuration not stated)	.	42*	1	-4	.	2
CCOc1cc(C(=O)N(C)c2ccccc2)cc(OCC)c1OCC	-1	-7	0	1	-12	-8
SMILES	S1P3 agonist	HTR1E antagonist	HTR1E agonist	5HT1a antag	S1P1 ag pot	HTR1A agonist
CCc1c(C)nc2cc(-c3ccc(OC)c(OC)c3)nn2c1N1CCCC1	.	31*	0	15	.	1
COC(=O)CS(=O)(=O)c1nnc([C@H](Cc2ccccc2)NC(=O)OC(C)(C)C)o1	-1	29*	0	33	56*	-7
COc1ccccc1N1CCN(CCNC(=O)Nc2cccc(C)c2C)CC1	-1	6	8	13	10	41*
CCCCCOC(=O)C1=C(C)N(C)C(=O)NC1c1cc(Br)c(O)c(OC)c1 (configuration not stated)	0	1	-1	-9	-14	0
Cc1ccc(-c2nnn(CC(=O)N(Cc3cccs3)C(C(=O)NC3CCCC3)c3ccco3)n2)o1 (configuration not stated)	-1	17	1	17	25	2
CCCCNC(=O)c1ccccc1C(=O)NCCCC	0	3	-1	-5	.	0
O=C(Nc1ccon1)c1csc2ccccc12	0	-2	-1	17	-21	-8
O=C(CCC1CCCC1)N1CCN(C(=O)c2cccnc2)CC1	0	1	0	5	-5	-1
O=C(CSc1nnc(CNc2ccccc2)o1)N1CCc2ccccc21	0	-1	0	-8	8	-1
C1CCC(c2nn3c(-c4n[nH]c5c4CCC5)nnc3s2)CC1	0	16	0	-11	-54	-3
CCSCCOC(=O)C1=C(C)NC(=O)NC1c1ccc2c(c1)OCO2 (configuration not stated)	-1	21	1	-7	-5	200*
COc1ccc(Cc2nnc(SCC(=O)Nc3nc(C)cs3)o2)cc1	0	-13	0	-7	-52	-1
CCOC(=O)CN1C(=O)C(C)(C)Oc2ccc(C(=O)Nc3ccccc3OC)cc21	0	3	-2	-2	90*	1

Compound activity (PubChem)
